Results on 15 compounds are retold here after ChEMBL document CHEMBL3085712, “Protein tyrosine phosphatase 1B (PTP1B) inhibitors from Morinda citrifolia (Noni) and their insulin mimetic activity” (J Nat Prod, 2013).

For assay [1], the system named is 3T3-L1. As to the kind of experiment: Increase in 2-NBDG uptake in mouse 3T3L1 cells after 30 mins by fluorescence spectrophotometry. The format is functional, cell-based. In a few lines:
(§1)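 Mouse 3T3-L1 preadipocytes were differentiated with insulin, IBMX, dexamethasone, rosiglitazone and 10% FBS, then used 7 days after induction at 3 × 10^4 cells/well. Cells were starved 3 h in low-glucose serum-free DMEM, treated 30 min, then given 50 μM 2-NBDG for 1 h (90 min total). After lysis in 0.1 M K3PO4/1% Triton X-100, fluorescence was read at ex 450/em 535 nm; fold versus DMSO; triplicates, mean ± SD.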

Assay [2] concerns 3T3-L1. Put plainly: Increase in 2-NBDG uptake in mouse 3T3L1 cells at 400 ug/ml after 30 mins by fluorescence spectrophotometry relative to DMSO-treated control. The format is functional. In a few lines:
as §1

Assay [3] addresses T1, Tyrosine-protein phosphatase non-receptor type 1 (Homo sapiens, UniProt P18031).
T1 sequence (P18031 whole entry): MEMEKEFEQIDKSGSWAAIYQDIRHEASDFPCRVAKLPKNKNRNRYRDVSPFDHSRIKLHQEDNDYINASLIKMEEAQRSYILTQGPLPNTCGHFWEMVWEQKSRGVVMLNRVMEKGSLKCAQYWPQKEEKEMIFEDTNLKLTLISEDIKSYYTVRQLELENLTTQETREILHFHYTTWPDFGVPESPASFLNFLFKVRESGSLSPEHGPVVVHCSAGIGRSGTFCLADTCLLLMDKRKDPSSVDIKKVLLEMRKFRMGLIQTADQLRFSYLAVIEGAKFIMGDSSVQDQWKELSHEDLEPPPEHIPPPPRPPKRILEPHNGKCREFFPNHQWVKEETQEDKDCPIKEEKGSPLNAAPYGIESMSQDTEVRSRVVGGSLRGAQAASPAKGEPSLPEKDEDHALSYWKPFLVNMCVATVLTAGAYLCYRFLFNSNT
As to the kind of experiment: Inhibition of PTP1B (unknown origin) assessed as p-nitrophenol release from pNPP substrate after 30 mins by spectrophotometry. Summed up:
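Commercial PTP1B (0.05–0.1 μg) was incubated with 4 mM p-NPP in 50 mM citrate pH 6.0, 1 mM DTT, 0.1 M NaCl and 1 mM EDTA at 37 °C for 30 min. IC50 came from a seven-concentration curve; triplicates, mean ± SD.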

Broadly, the IC50 is the concentration that inhibits the measured activity by half. For `Oc1ccc([C@H]2OC[C@H]3[C@@H]2CO[C@H]3c2ccc(O)c(O)c2)cc1O`, in the assay on 3T3-L1 [1], the Activity entry is “Dose-dependent effect”. Also, in the assay on 3T3-L1 [2] (in the assay text read “at 20 uM” for “at 400 ug/ml”), the “fold change (FC)” value worked out at 1.52. Also, in assay [3] (read-out: IC50), the 50% inhibitory concentration (IC50) turned out to be 21.9 µM.
`Oc1ccc([C@@H]2OC[C@@H]3[C@H]2CO[C@H]3c2ccc(O)c(O)c2)cc1O`: the half-maximal inhibitory concentration (IC50) in assay [3] (read-out: IC50) was greater than 30 µM.
On the same count and under the same terms, to `O=C(O)/C=C/c1ccc2c(c1)O[C@@H](CO)[C@@H](c1ccc(O)c(O)c1)O2` belongs greater than 30 µM.
As to `COc1cc([C@H]2Oc3ccc(/C=C/C(=O)O)cc3O[C@@H]2CO)ccc1O`, the 50% inhibitory concentration (IC50) in assay [3] (read-out: IC50) was greater than 30 µM.
Same read-out and setting: to `COc1cc([C@H]2Oc3ccc(C(=O)O)cc3O[C@@H]2CO)ccc1O` belongs 19.6 µM.
For the compound `O=C1O[C@@H](c2ccc(O)c(O)c2)[C@@H]2CO[C@@H](c3ccc(O)c(O)c3)[C@H]12`, the concentration for half-maximal inhibition (IC50) entry in assay [3] is reported as “Not Active”.
Take `COc1cc([C@H]2OC[C@H]3[C@@H]2CO[C@@H]3c2cc(OC)c(OC)c(OC)c2)cc(OC)c1OC`: in the assay on 3T3-L1 [1], the Activity result was “Dose-dependent effect”. Also, the “fold change (FC)” value with 3T3-L1 [2] was found to be 1.45. The half-maximal inhibitory concentration (IC50) in assay [3] (read-out: IC50) amounted to 16.8 µM.
Turning to `O=C(O)/C=C/c1ccc2c(c1)O[C@@H](CO)[C@H](c1ccc(O)c(O)c1)O2` (relative stereo), in assay [3] (read-out: IC50), the IC50 is greater than 30 µM.
Same read-out and setting: with `COc1cc([C@H]2Oc3ccc(CCCO)cc3O[C@@H]2CO)ccc1O` (relative stereo) the figure was greater than 30 µM.
As for `O=C1O[C@@H](c2ccc(O)c(O)c2)[C@H](CO)/C1=C\c1ccc(O)c(O)c1` (relative stereo), in assay [3], the IC50 entry is given as “Not Active”.
Turning to `COc1cc([C@@H]2OC[C@H]3[C@@H]2CO[C@H]3c2ccc(O)c(OC)c2)ccc1O` [(-)-PINORESINOL], the IC50 in assay [3] (read-out: IC50) worked out at 18.7 µM.
Take `O=C/C=C/c1ccc2c(c1)O[C@@H](CO)[C@H](c1ccc(O)c(O)c1)O2` [AMERICANIN A]: in assay [3], the half-maximal inhibitory concentration (IC50) entry is reported as “Not Active”.
Take `CN(CCOc1ccc(CC2SC(=O)NC2=O)cc1)c1ccccn1` (configuration not stated) [ROSIGLITAZONE]: the “fold change (FC)” value with 3T3-L1 [2] is on record as 1.7.
In the case of `COc1cc([C@H]2OC[C@H]3[C@@H]2CO[C@@H]3c2cc(OC)c(O)c(OC)c2)cc(OC)c1O` [SYRINGARESINOL], the Activity result in the assay with 3T3-L1 [1] was “Dose-dependent effect”. Besides, the “fold change (FC)” value in the assay on 3T3-L1 [2] turned out to be 1.46. Further, the half-inhibitory concentration (IC50) in assay [3] (read-out: IC50) was 15 µM.
Take `C[C@H]1[C@H](C)CC[C@]2(C(=O)O)CC[C@]3(C)C(=CC[C@@H]4[C@@]5(C)CC[C@H](O)C(C)(C)[C@@H]5CC[C@]43C)[C@H]12` [URSOLIC ACID]: the Activity result in the assay with 3T3-L1 [1] is “Dose-dependent effect”. In addition, in the assay on 3T3-L1 [2], the “fold change (FC)” value came to 1.82.
